# Screens deposited in PubChem BioAssay by several laboratories.
# Most compounds without a hit are left out; they make up all but 5% or so of the library.
# CHOP UPR activ: activators of apoptotic CHOP UPR arm, primary screen, cell-based, CHO-CHOP luciferase reporter, luminescence, uHTS | UPR activation; percent of tunicamycin response over DMSO baseline | activation, % at 10 µM | 330,000 compounds, 0.34% hits | AID 449763, 2010;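 active means at 10 µM dose, activation of 40% or more, normalized to positive control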;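 further: 100% = tunicamycin at 10 µg/mL and 0% = DMSO alone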
#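 measured by = luciferase luminescence | assay system = CHO-CHOP cells, stable luciferase reporter of PERK-eIF2a-CHOP signalling | amount = 500 reporter cells seeded per well | timing = 6 h compound exposure at 37 °C after overnight seeding | controls = positive tunicamycin 10 µg/mL, negative DMSO alone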
# T cruzi repl: inhibitors of intracellular T. cruzi growth, primary screen, luminescence, NIH3T3 host cells; T. cruzi beta-gal in NIH3T3, 90 h; inhibition, % (no concentration beside the values); 300,000 compounds, 1.4% hits; AID 1885, 2009;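 active means mean inhibition across valid replicates above about 55%, limit read from the data; inconclusive means mean below that limit but half or more replicates reach it; inactive means mean below it, under half of replicates reach it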;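 further: signal also drops with host cell toxicity which is not excluded here; 0% = plate median of DMSO wells and 100% = zero luminescence signal; higher percent means less beta-gal luminescence so fewer parasites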
#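 Test system: β-gal T. cruzi (Tulahuen C4) inside NIH/3T3 cells / Quantity: 5,000 cells/well / Measured by: luminescence from GalScreen with 0.05% NP40, read after 60 min / Medium: DMEM plus 2% FBS / Measure: parasite load inhibition, % / Reagent: Tulahuen C4 trypomastigotes, 5000/well / Schedule: co-culture of at least 90 h after 3 h attachment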
# CSC inhib: cancer stem cell viability inhibitors, primary screen, luminescence; cancer stem cell-like cells viability; AID 2717, 2010; inhibition, % at 7.5 µM; 300,000 compounds, 1.1% hits; in the data active means inhibition above about 75%; inconclusive means no clear call, values can overlap the other calls; tested in HMLE shEcad cells
# UPR XBP1 act: activators of adaptive XBP1 UPR arm, primary screen, cell-based, CHO-XBP1 luciferase reporter, luminescence, uHTS. IRE1-XBP1 UPR activation; percent of tunicamycin response, DMSO as zero. activation, % at 20 µM. 330,000 compounds, 0.33% hits;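 active means versus positive control, 20 µM dose yields 30% or more activation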;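 further: 100% = tunicamycin at 10 µg/mL and 0% = DMSO only wells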
#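 Material: CHO cell line with stable XBP1 luciferase reporter; buffer or medium: F12 medium containing 10% fetal bovine serum; compound: single point, 20 µM final compound, 1% DMSO; incubation: 6 h treatment, 37 °C; measured by: glow luminescence from Steady-Glo reagent; evaluation: activation, % of tunicamycin; control set: tunicamycin high, DMSO low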
# Mdm2 MdmX PPI: inhibitors of human Mdm2-MdmX association, primary screen, cell-based, luminescence, split luciferase, SaOS-2, uHTS | SaOS-2 split-luciferase Mdm2/MdmX complementation | inhibition, % at 8 µM | 330,000 compounds, 3% hits;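 active means inhibition of at least 50% at 8 µM in the primary screen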
# Target sequence (O15151 whole entry, looked up): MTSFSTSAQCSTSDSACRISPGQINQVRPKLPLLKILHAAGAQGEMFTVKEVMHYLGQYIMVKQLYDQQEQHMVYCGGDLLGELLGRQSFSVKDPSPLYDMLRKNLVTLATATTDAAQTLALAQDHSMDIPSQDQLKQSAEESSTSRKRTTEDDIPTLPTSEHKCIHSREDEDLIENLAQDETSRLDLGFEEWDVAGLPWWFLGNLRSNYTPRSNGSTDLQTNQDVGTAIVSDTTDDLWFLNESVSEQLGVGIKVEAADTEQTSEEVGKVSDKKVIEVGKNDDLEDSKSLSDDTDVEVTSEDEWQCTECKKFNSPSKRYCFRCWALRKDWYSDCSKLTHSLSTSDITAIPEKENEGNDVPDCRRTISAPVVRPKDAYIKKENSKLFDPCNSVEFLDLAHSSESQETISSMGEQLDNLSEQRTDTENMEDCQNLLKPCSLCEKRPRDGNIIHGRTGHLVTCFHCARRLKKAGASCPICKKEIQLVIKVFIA
# Target sequence (Q00987 whole entry, looked up): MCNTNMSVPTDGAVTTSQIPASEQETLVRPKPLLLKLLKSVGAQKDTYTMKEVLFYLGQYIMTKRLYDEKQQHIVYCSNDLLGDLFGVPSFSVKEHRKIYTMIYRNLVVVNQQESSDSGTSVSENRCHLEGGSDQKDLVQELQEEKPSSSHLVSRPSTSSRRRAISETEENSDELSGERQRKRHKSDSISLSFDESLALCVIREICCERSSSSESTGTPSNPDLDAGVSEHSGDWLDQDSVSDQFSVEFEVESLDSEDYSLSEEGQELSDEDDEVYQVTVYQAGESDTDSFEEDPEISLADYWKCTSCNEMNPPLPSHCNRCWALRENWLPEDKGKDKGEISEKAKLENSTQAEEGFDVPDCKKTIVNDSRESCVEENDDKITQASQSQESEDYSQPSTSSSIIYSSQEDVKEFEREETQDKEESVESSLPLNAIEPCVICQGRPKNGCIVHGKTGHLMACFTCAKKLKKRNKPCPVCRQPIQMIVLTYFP
# Beta apoptosis: inhibitors of cytokine-induced beta cell apoptosis, primary screen, luminescence; INS-1E cytokine-induced death, ATP luminescence, 48 h; percent of positive-control rescue, neutral wells zero; protection from apoptosis, % (no concentration beside the values); 300,000 compounds, 0.8% hits;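 active means Every replicate reaches about 75%, or at least half do and their mean reaches it too, limit read from the data; inconclusive means At least half of replicates reach the limit but their mean does not; inactive means Under half of replicates reach the limit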;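 further: 0% = cytokine-treated negative control wells and 100% = positive control rescue; higher means more ATP so stronger rescue from cytokine killing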
# Mdm2 MdmX conf: Mdm2-MdmX complex disruptors, retested hits, confirmation, luminescence, single concentration | shares compounds with Mdm2 MdmX PPI | AID 489028, 2010 | 10,000 compounds, 55% hits | inhibition, % at 8 µM | Mdm2-MdmX binding, luminescent assay; in the data active means inhibition above about 40%
# FLuc counter: full-length luciferase signal inhibition, confirmation, counter-screen for Mdm2/MdmX interaction inhibitor project, cell-based, single concentration, SaOS-2 | shares compounds with Mdm2 MdmX PPI | SaOS-2 full-length luciferase counterscreen, luminescence | inhibition, % at 8 µM | 6,200 compounds, 77% hits | AID 504607, 2011;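 active means mean inhibition at 8 µM reaching about 37%, which flags the compound as non-specific, limit read from the data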;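 further: p53-null SaOS-2 cells with luciferase driven by a doxycycline-inducible promoter; compound on cells about two nights before reading with doxycycline added after day one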
# Starred values were filed as active, the others as inactive; ? = inconclusive; . = no result given.
SMILES,CHOP UPR activ,T cruzi repl,CSC inhib,UPR XBP1 act,Mdm2 MdmX PPI,Beta apoptosis,Mdm2 MdmX conf,FLuc counter
CCOC(=O)CNC(=O)CSc1nc2cccnc2n1Cc1ccccc1,-2,-2,.,0,-13,2,.,.
Cc1ccccc1OCc1ccc(C(=O)N2CCOCC2)o1,1,-2,-12,7,-12,0,.,.
O=[N+]([O-])c1ccc(S(=O)(=O)Nc2ccncc2)cc1,3,-11,.,-3,50*,.,8,.
COc1ccc(CC(=O)NCC2CCCN(Cc3cccc(C(F)(F)F)c3)C2)cc1 (stereo not drawn),3,45,-17,-7,0,.,.,.
CN(C)c1ccnc2sc(C(N)=O)c(N)c12,-1,-2,5,2,97*,-12,81*,21
COc1cc(OC)cc(C(=O)NNC(=O)c2ccccn2)c1,-2,-3,22,2,51*,71,47*,51*
COc1cc(/C=N/Nc2nc(-c3ccc(S(=O)(=O)N(C)C)cc3)cs2)ccc1O,9,-1,66,-3,82*,7,56*,81*
N#Cc1cc2cc3c(cc2nc1SCC(=O)N1CCOCC1)OCCO3,-3,-6,.,-8,84*,15,88*,81*
CC(=O)Nc1ccc(S(=O)(=O)NCC2CCC(C(=O)NCCCN(C)Cc3ccccc3)CC2)cc1 (stereo not drawn),0,18,-2,1,3,0,.,.
Cc1cccc(-n2cc(-c3ccccc3)c3c(N4CCOCC4)ncnc32)c1,0,29,105*,3,67*,17,55*,72*
CCCn1c2ccccc2c2cnn(CC(=O)NC3CCC(C)CC3)c(=O)c21 (stereo not drawn),-2,-3,-18,-1,26,1,.,.
c1coc(CNc2nc(N3CCCCC3)nc3ccccc23)c1,-6,49,3,-1,52*,22,4,.
O=c1ccc2c(o1)/C(=C/C=C(Cl)Cl)CCC2,2,13,1,-2,26,1,.,.
C=CC(=O)Nc1ccc(CN2C(=O)N(c3c(Cl)c(OC)cc(OC)c3Cl)Cc3cnc(NCCCCN(CC)CC)nc32)cc1,0,.,.,2,71*,3,45*,55*
Cc1ccc2c(c1)c1c(n2CC(O)CNC2CCCC2)CCCC1 (stereo not drawn),1,22,8,5,57*,-20,40,77*
O=C(CSc1ccc(F)cc1)NC1CCCCC1,3,-2,6,3,-61,-4,.,.
CC(=O)Nc1ccc(NC(=O)C2CCCN2C(=O)Nc2ccc(F)c([N+](=O)[O-])c2)cc1 (stereo not drawn),0,0,-6,0,13,0,.,.
CN(Cc1ccccc1)C(=O)c1nc[nH]c1C(=O)N(C)Cc1ccccc1,3,.,-6,0,11,-4,.,.
COC(=O)c1cccc(Nc2nc(-c3cccnc3)nc3ccccc23)c1,9,50,31,2,70*,28,43*,72*
CC(C)(C)OC(=O)N1CCCN(C(=O)Nc2ccc(C(F)(F)F)cc2)CC1,-1,-3,6,-2,21,11,.,.
CCC(=O)NC(c1ccc(C)cc1)c1ccc2cccnc2c1O (stereo not drawn),23,57*,-2,17,79*,6,86*,24
COc1ccccc1OCC(O)Cn1c(=N)n(CCN2CCCCC2)c2ccccc21 (stereo not drawn),1,15,-5,-1,56*,-7,46*,74*
CCC1=Nc2cc(C(=O)NCC3CCCO3)ccc2Sc2ccc(Cl)cc21 (stereo not drawn),-1,22,58,5,65*,16,55*,45*
Cc1cc(C(=O)NC(Cc2ccccc2)C(=O)O)c(C)o1 (stereo not drawn),0,5,-10,-2,-9,-1,.,.
Cc1cccc(NC(=O)Cn2nc(-c3cccs3)ccc2=O)c1C,-1,9,-5,-4,-12,-6,.,.
SMILES,CHOP UPR activ,T cruzi repl,CSC inhib,UPR XBP1 act,Mdm2 MdmX PPI,Beta apoptosis,Mdm2 MdmX conf,FLuc counter
O=C1NC[C@H](c2ccccc2)OC(=O)[C@H](Cc2ccc(F)cc2)CC/C=C/C[C@@H]1CC(=O)N(CCO)Cc1ccccc1,4,.,.,11,41,-1,.,.
COC(=O)c1cc(NC(=O)/C=C/c2ccc3c(c2)OCO3)cc(C(=O)OC)c1,-1,-9,55,3,67*,10,22,102*
COc1ccc(C(=O)Nc2nc3ccccc3[nH]2)cc1,-7,5,18,-14,56*,.,38,83*
C[C@H]1[C@@H](OC(=O)CCC(=O)O)O[C@@H]2OC3(C)CC[C@H]4[C@H](C)CC[C@@H]1[C@@]24OO3,.,31,5,.,.,33,.,.
CCN(CC)C(=O)[C@H]1CC(CC(=O)NCC23CC4CC(CC(C4)C2)C3)C(=O)N2CCc3c([nH]c4ccccc34)[C@]12C (stereo partly drawn),6,.,.,19,69*,.,23,.
Cc1ccccc1-c1nc(CN2CCC(C(=O)NCCCN3CC(C)CC(C)C3)CC2)c(C)o1 (stereo not drawn),1,47,2,6,78*,4,95*,26
C/C(=N\NC(=O)C1(C)CC1(Br)Br)c1cccc(NC(=O)c2ccc(C)o2)c1 (stereo not drawn),2,14,15,-2,61*,.,22,.
O=[N+]([O-])c1cccc(S(=O)(=O)Nc2nc3ccccc3nc2Nc2cccc(S(=O)(=O)N3CCCCC3)c2)c1,.,-51,.,.,.,.,.,.
CCOc1ccc(NC(=O)Nc2cccc(C(=O)O)c2)cc1,-9,-7,47,-8,70*,0,70*,21
O=C(Nc1cccc(C(=O)O)c1)/C(=C\c1ccccc1)NC(=O)c1cccc2ccccc12,-1,-13,-4,-3,-1,-7,.,.
CCOC(=O)c1ccccc1NC(=O)Cn1c(-c2nonc2N)nc2ccccc21,0,28,55,11,61*,28,55*,77*
